The values that follow come from ChEMBL document CHEMBL4673287, “Synthesis and biological evaluation of novel antipsychotic trans-4-(2-(1,2,4,5-tetrahydro-3H-benzo[d]azepin-3-yl)ethyl)cyclohexan-1-amine derivatives targeting dopamine/serotonin receptor subtypes” (Bioorg Med Chem Lett, 2021).

Data set [1] addresses Adrenergic receptor alpha-1 (Rattus norvegicus) (UniProt P15823+P23944+P43140). The data set is described as follows: Displacement of [3H]-prazosin from adrenergic alpha1 in rat cerebral cortex at 10 uM relative to control. It counts as tissue-based. On the technique in general: In a radioligand displacement assay an active substance lowers the binding of a labelled ligand.

Data set [2] addresses T1, D(2) dopamine receptor (Homo sapiens, UniProt P14416). The data set is described as follows: Displacement of [3H]-spiperone from recombinant human D2L receptor expressed in CHO cells. In kind it is cell-based. The essentials:
(§1)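 Eight-concentration displacement curves, two independent experiments in duplicate, value is the mean Ki.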

The target in data set [3] is T2, D(3) dopamine receptor (Homo sapiens, UniProt P35462). The data set is described as follows: Displacement of [3H]methyl-spiperone from recombinant human D3 receptor expressed in CHO cells. In kind it is cell-based.
T2 sequence (P35462 whole entry): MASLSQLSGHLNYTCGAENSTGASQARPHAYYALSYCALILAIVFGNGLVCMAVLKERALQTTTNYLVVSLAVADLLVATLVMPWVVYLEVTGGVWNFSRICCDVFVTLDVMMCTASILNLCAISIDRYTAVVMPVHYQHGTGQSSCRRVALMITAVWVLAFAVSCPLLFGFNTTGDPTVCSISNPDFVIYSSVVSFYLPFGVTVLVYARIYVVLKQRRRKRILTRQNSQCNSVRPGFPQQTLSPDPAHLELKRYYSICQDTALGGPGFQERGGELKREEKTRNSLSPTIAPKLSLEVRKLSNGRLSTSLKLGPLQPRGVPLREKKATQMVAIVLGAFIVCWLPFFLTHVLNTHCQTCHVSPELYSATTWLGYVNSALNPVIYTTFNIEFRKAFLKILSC
Data set [4] addresses Histamine H1 receptor (Homo sapiens) (UniProt P35367). The data set is described as follows: Displacement of [3H]-pyrilamine from human H1 histamine receptor expressed in human HEK293 cells at 10 uM relative to control. In kind it is cell-based.
Data set [5] addresses T3, 5-hydroxytryptamine receptor 2A (Homo sapiens, UniProt P28223). Description: Displacement of [3H]ketanserin from recombinant human 5-HT2A receptor expressed in human HEK293 cells at 10 uM relative to control. It counts as cell-based.
In data set [6] the target is T4, 5-hydroxytryptamine receptor 1A (Homo sapiens) (UniProt P08908).
T4 sequence (whole entry): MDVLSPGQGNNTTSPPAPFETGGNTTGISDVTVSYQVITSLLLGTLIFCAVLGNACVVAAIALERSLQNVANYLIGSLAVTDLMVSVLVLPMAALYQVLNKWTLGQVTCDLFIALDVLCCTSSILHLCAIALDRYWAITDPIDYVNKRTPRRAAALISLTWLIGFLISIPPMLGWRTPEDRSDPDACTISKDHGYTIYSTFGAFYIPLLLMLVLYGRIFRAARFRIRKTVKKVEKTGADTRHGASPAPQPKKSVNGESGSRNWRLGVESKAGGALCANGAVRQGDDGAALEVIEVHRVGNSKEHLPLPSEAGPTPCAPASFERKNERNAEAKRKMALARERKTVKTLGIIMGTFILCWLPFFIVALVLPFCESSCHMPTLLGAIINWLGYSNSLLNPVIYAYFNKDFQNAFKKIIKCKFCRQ
Description: Displacement of [3H]OH-DPAT from recombinant human 5-HT1A receptor expressed in human HEK293 cells at 10 uM relative to control. It counts as cell-based.

Data set [7] has as its target T1, D(2) dopamine receptor. The data set is described as follows: Displacement of [3H]-spiperone from recombinant human D2L receptor expressed in CHO cells at 10 uM relative to control. It counts as cell-based.
The target of data set [8] is T2, D(3) dopamine receptor. Description: Displacement of [3H]methyl-spiperone from recombinant human D3 receptor expressed in CHO cells at 10 uM relative to control. It counts as cell-based.
Data set [9] can be described thus: Metabolic stability in rat liver microsomes assessed as half life. It counts as ADME, Microsome.
Data set [10] in a line: Metabolic stability in rat liver microsomes assessed as intrinsic clearance. Conditions: read-out: CLH. It counts as ADME, Microsome.
Data set [11] concerns the target T5, 5-hydroxytryptamine receptor 1A (Homo sapiens, UniProt P08908).
T5 sequence (P08908 whole entry): T4 sequence (whole entry)
The data set is described as follows: Displacement of [3H]OH-DPAT from recombinant human 5-HT1A receptor expressed in human HEK293 cells. In kind it is cell-based. The method, boiled down: as §1

Data set [12] concerns the target T3, 5-hydroxytryptamine receptor 2A. The data set is described as follows: Displacement of [3H]ketanserin from recombinant human 5-HT2A receptor expressed in human HEK293 cells. It counts as cell-based. The method, boiled down:
as §1

The next data set deals with Rattus norvegicus. The data set is described as follows: Antipsychotic activity in orally dosed Sprague-Dawley rat assessed as inhibition of PCP-induced hyperactivity administered 20 mins before PCP stimulation and measured after 1 hr. It counts as functional, organism-based. The conditions noted are these: dose 1-10 mg/kg, time 80.0 min. The method, boiled down: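 Male Sprague-Dawley rats dosed orally 20 min before PCP (5 mg/kg) injection. Locomotor activity recorded for 1 h after PCP, read as total travel distance. Mean ± standard error of the mean, n = 8-10 per group.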

Data set [13] is described as follows: Metabolic stability in human liver microsomes assessed as half life. It counts as ADME, Microsome. (Liver microsomes are vesicles of endoplasmic reticulum, rich in cytochrome P450 enzymes.)
Data set [14] is described as follows: Metabolic stability in human liver microsomes assessed as intrinsic clearance. The conditions noted are these: read-out: CLH. It counts as ADME, Microsome.

T3 sequence (P28223 whole entry): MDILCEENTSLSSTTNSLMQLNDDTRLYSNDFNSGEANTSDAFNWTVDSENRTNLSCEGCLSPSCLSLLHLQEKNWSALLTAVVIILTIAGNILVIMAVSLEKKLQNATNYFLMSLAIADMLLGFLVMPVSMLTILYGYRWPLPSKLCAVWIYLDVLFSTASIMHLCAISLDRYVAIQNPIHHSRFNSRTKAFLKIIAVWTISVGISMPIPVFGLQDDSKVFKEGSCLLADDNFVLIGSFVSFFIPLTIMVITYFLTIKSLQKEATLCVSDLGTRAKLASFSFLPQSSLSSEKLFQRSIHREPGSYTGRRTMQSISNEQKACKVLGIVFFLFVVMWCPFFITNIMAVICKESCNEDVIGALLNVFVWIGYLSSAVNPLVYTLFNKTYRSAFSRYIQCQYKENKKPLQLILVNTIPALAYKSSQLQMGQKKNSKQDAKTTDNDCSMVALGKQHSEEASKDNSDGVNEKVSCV
T1 sequence (P14416 whole entry): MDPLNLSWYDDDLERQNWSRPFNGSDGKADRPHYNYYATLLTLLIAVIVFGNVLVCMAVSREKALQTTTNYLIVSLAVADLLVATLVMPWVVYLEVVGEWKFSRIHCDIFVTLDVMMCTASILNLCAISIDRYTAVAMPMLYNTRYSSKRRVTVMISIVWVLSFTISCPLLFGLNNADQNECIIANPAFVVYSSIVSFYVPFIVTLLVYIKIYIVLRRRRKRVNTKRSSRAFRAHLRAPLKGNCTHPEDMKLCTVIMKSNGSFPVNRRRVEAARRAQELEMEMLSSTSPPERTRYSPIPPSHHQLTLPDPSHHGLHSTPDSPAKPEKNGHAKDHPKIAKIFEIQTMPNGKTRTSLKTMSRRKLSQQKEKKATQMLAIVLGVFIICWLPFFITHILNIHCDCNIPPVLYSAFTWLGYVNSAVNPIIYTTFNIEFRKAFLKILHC
Histamine H1 receptor (Homo sapiens), sequence (P35367 whole entry): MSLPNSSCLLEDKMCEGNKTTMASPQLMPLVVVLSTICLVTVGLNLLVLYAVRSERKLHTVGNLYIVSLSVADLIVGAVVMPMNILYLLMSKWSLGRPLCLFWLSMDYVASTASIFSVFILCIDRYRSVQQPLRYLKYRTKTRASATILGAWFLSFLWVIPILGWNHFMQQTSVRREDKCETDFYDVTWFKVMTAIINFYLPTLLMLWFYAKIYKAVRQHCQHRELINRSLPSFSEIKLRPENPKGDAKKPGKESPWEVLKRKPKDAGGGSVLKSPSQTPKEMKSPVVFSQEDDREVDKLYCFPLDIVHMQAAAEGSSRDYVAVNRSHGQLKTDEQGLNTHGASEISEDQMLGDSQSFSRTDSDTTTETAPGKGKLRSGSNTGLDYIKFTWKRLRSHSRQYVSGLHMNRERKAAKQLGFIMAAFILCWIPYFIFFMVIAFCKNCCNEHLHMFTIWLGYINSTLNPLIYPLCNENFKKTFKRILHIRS

With `CCCC(=O)N[C@H]1CC[C@H](CCN2CCc3ccc(Cl)cc3[C@@H](C)C2)CC1`, the inhibition (as a rule, the relative decrease from the control value, in per cent) in data set [1] came out at 18.7%; in data set [4] it was 27%; in data set [5], 52.7%; in data set [6], 81.3%. The Ki (usually a dissociation constant, usually derived from enzyme kinetics or from competition with a known ligand) is 84 nM on D(2) dopamine receptor [2] and 8.1 nM at D(3) dopamine receptor [3].

`CC1CN(CC[C@H]2CC[C@H](NC(=O)N(C)C)CC2)CCc2ccc(Cl)cc21` (mixture of isomers): the inhibition came out at 54.5% on D(2) dopamine receptor [7]; 68% at D(3) dopamine receptor [8]; 38% in [1]; 25.8% in [4]; 19.6% in data set [5]; 26.9% in [6].

Regarding `COc1ccc2[nH]c([S+]([O-])Cc3ncc(C)c(OC)c3C)nc2c1` (centres undefined) [OMEPRAZOLE], the half-life (as a rule, how long it takes for the measured level to halve) in data set [9] was determined as 38.5 min. For the same compound, in [10], the microsomal CLint worked out at 193 µL/min/mg.

As for `C[C@H]1CN(CC[C@H]2CC[C@H](NC(=O)N(C)c3ccccc3)CC2)CCc2ccc(Cl)cc21`, the inhibition in data set [1] was 38.6%; in data set [4], 75%; in [5], 58.8%; in data set [6] (filed as antagonist), 82.3%. Besides, the Ki on D(2) dopamine receptor [2] amounted to 189 nM; at D(3) dopamine receptor [3], 17.2 nM.

Consider `C[C@H]1CN(CC[C@H]2CC[C@H](NC(=O)N3CCCC3)CC2)CCc2ccc(Cl)cc21`, for which the inhibition in data set [1] is 60.3%; in data set [4] it was 56.8%; in data set [5], 87.4%. Moreover, the Ki was 6.3 nM at D(2) dopamine receptor [2], 5.3 nM in data set [11] and 1.1 nM at D(3) dopamine receptor [3].

For `C[C@H]1CN(CC[C@H]2CC[C@H](N3C(=O)c4ccccc4C3=O)CC2)CCc2ccc(Cl)cc21`, the inhibition on D(3) dopamine receptor [8] was 82%; in data set [1], 37.2%; in data set [4], 40.8%; in data set [5] it was 36.3%; in [6], 82.6%. Further, the Ki at D(2) dopamine receptor [2] was 5.8 nM.

`CCN(CC)C(=O)N[C@H]1CC[C@H](CCN2CCc3ccc(Cl)cc3[C@@H](C)C2)CC1`: the inhibition in data set [1] turned out to be 29.1%; in data set [4] it was 69.2%; in data set [5], 73.6%; in data set [6], 75.2%. Also, the Ki at D(2) dopamine receptor [2] came to 91.1 nM; at D(3) dopamine receptor [3], 15 nM.

`C[C@H]1CN(CC[C@H]2CC[C@H](NC(=O)N(C)C)CC2)CCc2ccc(Cl)cc21`: the inhibitory constant (Ki) in data set [12] came to 25.6 nM; on D(2) dopamine receptor [2], 5.9 nM; in [11], 14.5 nM; at D(3) dopamine receptor [3], 0.5 nM. The Activity entry in the data set on Rattus norvegicus is “Dose-dependent effect”. Also, the inhibition in data set [1] came to 44.1%; in [4] it was 59.6%. For the same compound, the values for the half-life in [13] and in [9] were 32.7 min and 23.2 min, respectively. Moreover, the microsomal CLint in [14] is 42.4 µL/min/mg; in data set [10], 59.7 µL/min/mg.

As to `CCN(C)C(=O)N[C@H]1CC[C@H](CCN2CCc3ccc(Cl)cc3[C@@H](C)C2)CC1`, the inhibition in data set [1] stood at 43.5%; in data set [4] it was 49.7%; in [5], 85.9%. In addition, the Ki on D(2) dopamine receptor [2] amounted to 23.9 nM; in data set [11], 36 nM; at D(3) dopamine receptor [3] it was 7.2 nM.

As for `C[C@H]1CN(CC[C@H]2CC[C@H](N3C(=O)CC4(CCCC4)CC3=O)CC2)CCc2ccc(Cl)cc21`, the Ki is 16.2 nM in data set [12], 12.1 nM at D(2) dopamine receptor [2], 4.3 nM in data set [11] and 1.2 nM at D(3) dopamine receptor [3]. This compound also displayed an inhibition in [1] of 60.9%.

Take `C[C@H]1CN(CC[C@H]2CC[C@H](NC(=O)C3CC3)CC2)CCc2ccc(Cl)cc21`: the inhibition was determined as 57.6% in data set [1], 33.2% in data set [4] and 56.6% in data set [5]. Moreover, the Ki at D(2) dopamine receptor [2] was found to be 9.8 nM; in data set [11] it was 191 nM; on D(3) dopamine receptor [3] it was 8.2 nM.

Consider `C[C@H]1CN(CC[C@H]2CC[C@H](N3C(=O)[C@@H]4[C@@H]5CC[C@@H](C5)[C@@H]4C3=O)CC2)CCc2ccc(Cl)cc21`, for which the inhibition in [1] was determined as 79.2%; in data set [5], 80.8%. In addition, the Ki at D(2) dopamine receptor [2] worked out at 31.6 nM; in [11], 24.9 nM; at D(3) dopamine receptor [3], 3.3 nM.

For `C[C@@H]1CN(CC[C@H]2CC[C@H](NC(=O)N(C)C)CC2)CCc2ccc(Cl)cc21`, the inhibition in data set [1] worked out at 48.3%; in data set [4], 46.5%; in data set [5] it was 72%; in data set [6] it was 83.9%. Also, the Ki was 290 nM at D(2) dopamine receptor [2] and 195 nM on D(3) dopamine receptor [3].

`C[C@H]1CN(CC[C@H]2CC[C@H](N3C(=O)CCC3=O)CC2)CCc2ccc(Cl)cc21`: the inhibition at D(2) dopamine receptor [7] worked out at 79.8%; in data set [1], 62.1%; in data set [4], 62.4%; in data set [5], 47.4%. For the same compound, the Ki worked out at 93.4 nM in data set [11] and 191 nM at D(3) dopamine receptor [3].

Regarding `C[C@H]1CN(CC[C@H]2CC[C@H](NC(=O)[C@@H]3CCCO3)CC2)CCc2ccc(Cl)cc21`, the results for the inhibition in data set [1], in data set [4] and in data set [5] were 36.4%, 32.2% and 69.6%, respectively. The Ki at D(2) dopamine receptor [2] came out at 20.6 nM; in data set [11], 98.3 nM; at D(3) dopamine receptor [3], 19.1 nM.

Turning to `C[C@H]1CN(CC[C@H]2CC[C@H](NC(=O)N3CCOCC3)CC2)CCc2ccc(Cl)cc21`, the inhibition in [1] was 48%; in data set [4], 33.3%; in data set [5], 50.6%; in data set [6], 86.1%. Besides, the Ki at D(2) dopamine receptor [2] amounted to 2.9 nM; on D(3) dopamine receptor [3], 1.8 nM.

Consider `C[C@H]1CN(CC[C@H]2CC[C@H](NC(=O)c3ccco3)CC2)CCc2ccc(Cl)cc21`, for which the Ki is 19.3 nM on D(2) dopamine receptor [2], 10.6 nM in data set [11] and 1.8 nM on D(3) dopamine receptor [3].

With `C[C@H]1CN(CC[C@H]2CC[C@H](NC(=O)Nc3ccccc3)CC2)CCc2ccc(Cl)cc21`, the inhibition in [1] was 53.8%; in [4] (filed as antagonist) it was 88.2%; in data set [5], 67%. The Ki on D(2) dopamine receptor [2] worked out at 2.8 nM; at D(3) dopamine receptor [3] it was 1.5 nM.

On to `COc1ccc2c(c1)[C@]13CCCC[C@@H]1[C@H](C2)N(C)CC3` [DEXTROMETHORPHAN], for which, in [13], the half-life was found to be 23.2 min. Moreover, the microsomal CLint in data set [14] was determined as 59.7 µL/min/mg.

`C[C@H]1CN(CC[C@H]2CC[C@H](N3C(=O)[C@@H]4[C@H](C3=O)[C@@H]3C=C[C@H]4C3)CC2)CCc2ccc(Cl)cc21`: the inhibition was determined as 74.4% in [1] and 82.8% in [5]. The Ki on D(2) dopamine receptor [2] is 43.7 nM; in data set [11], 22.8 nM; on D(3) dopamine receptor [3], 6.9 nM.

For `C[C@H]1CN(CC[C@H]2CC[C@H](NC(=O)C3CCCCC3)CC2)CCc2ccc(Cl)cc21`, the inhibition was 35.3% in data set [1], 36.8% in data set [4], 38.2% in [5] and 69.9% in [6]. Besides, the Ki is 99.3 nM on D(2) dopamine receptor [2] and 17.5 nM on D(3) dopamine receptor [3].

For the compound `C[C@H]1CN(CC[C@H]2CC[C@H](N3C(=O)[C@H]4CCCC[C@H]4C3=O)CC2)CCc2ccc(Cl)cc21`, the inhibition in [1] came to 63.2%; in data set [4], 86.1%; in data set [5], 76.9%. The Ki amounted to 14.1 nM at D(2) dopamine receptor [2], 6.6 nM in data set [11] and 9.3 nM at D(3) dopamine receptor [3].

`C[C@H]1CN(CC[C@H]2CC[C@H](NC(=O)[C@@H]3CCCN3)CC2)CCc2ccc(Cl)cc21`: the inhibition in [1] stood at 75.8%; in data set [4], 60.1%; in data set [5] it was 89%. Also, the Ki is 25.3 nM on D(2) dopamine receptor [2], 74.7 nM in data set [11] and 9.5 nM on D(3) dopamine receptor [3].

As for `CN1CCN(C2=Nc3cc(Cl)ccc3Nc3ccccc32)CC1`, in the data set on Rattus norvegicus, the Activity entry was “Dose-dependent effect”.
